Screens from PubChem BioAssay.
CRFR2-BP ag = agonists of CRF-BP/CRF-R2 complex, primary screen, cell-based, HEK293, calcium dye fluorescence, uHTS; activation, % at 13.2 µM; calcium dye fluorescence (FLIPR); percent of saturating CRF peptide response; hit rate 0.46% among 350,000;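 active = activation of at least 50%, plus an integration ratio under a set limit after plate pattern correction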;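 also: plate controls were neutral control wells without compound for no effect and CRF at EC100 for full effect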
TAAR1 antag = human TAAR1 antagonists, primary screen, Fluo-8 calcium fluorescence, CHO RD-HGA16 cells; inhibition, % at 3 µM; Trace amine-associated receptor 1 (Homo sapiens), Q96RJ0; hit rate 1.5% among 360,000; antagonist;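 active = inhibition above a per-plate cutoff, the mean inhibition of test compounds on that plate plus 3 SD, cut at about 49% in these data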;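 also: 0% = DMSO plus EC80 beta-PEA response and 100% = DMSO alone without agonist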
Target sequence (Q96RJ0 whole entry, looked up): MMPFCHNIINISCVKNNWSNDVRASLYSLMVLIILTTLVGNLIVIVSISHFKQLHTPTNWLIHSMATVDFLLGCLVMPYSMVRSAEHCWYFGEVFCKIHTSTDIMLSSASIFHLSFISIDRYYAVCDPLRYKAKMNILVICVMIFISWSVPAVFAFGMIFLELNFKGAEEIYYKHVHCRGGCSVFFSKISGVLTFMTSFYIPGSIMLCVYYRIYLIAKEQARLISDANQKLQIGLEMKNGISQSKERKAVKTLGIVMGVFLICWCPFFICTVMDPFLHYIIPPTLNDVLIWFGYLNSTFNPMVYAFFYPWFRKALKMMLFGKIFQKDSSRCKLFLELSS
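test system = CHO RD-HGA16 cells bearing hTAAR1 | replication = singlicate | controls = DMSO-only wells and EC80 β-PEA-stimulated wells | reagent = EC80 β-phenethylamine stimulus | read-out basis = percent inhibition of PEA-evoked calcium signal, max/basal emission ratio | schedule = seeding 17-24 h prior, 75-min 37 °C, 30-min RT dye loading | signal = kinetic Fluo-8 calcium fluorescence measurement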
ANO1 activ = TMEM16A chloride channel activators or potentiators, primary screen, cell-based, HTS | Anoctamin-1 (Mus musculus), Q8BHY3 | AID 623877, 2012 | hit rate 0.3% among 340,000 | B-score at 10 µM | HEK293 TMEM16A/YFP-H148Q/I152L, iodide quench fluorescence; hits give low values;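 active = fluorescence-ratio B-score plate-corrected deviation score at least 3 library SD below zero, with starting fluorescence score within 5 deviations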;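 also: channel opened by trigger with iodide after compound preincubation; score built on the fluorescence ratio of max minus min over baseline; more negative score means more quench and so TMEM16A activation or potentiation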
TAAR1 ag = human TAAR1 agonists, primary screen, Fluo-8 calcium fluorescence, CHO RD-HGA16 cells. Trace amine-associated receptor 1 (Homo sapiens), Q96RJ0. vehicle wells 0%, saturating PEA agonist 100%. activation, % at 3 µM. hit rate 0.99% among 360,000;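 active = activation above the mean activation of all test compounds in the run plus 3 SD, cut at about 38% in these data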
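Repeats: no replicates (n 1) | Material: CHO-derived RD-HGA16 cells with stable Gα16 and human TAAR1 | Technique: Kinetic Fluo-8 calcium fluorescence | Schedule: 17-24 h seeding, 75 min 37 °C dye, 30 min RT | Evaluation: % activation from peak over basal fluorescence ratio, DMSO-to-PEA scaled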
TMEM16A inh = TMEM16A chloride channel inhibitors, primary screen, cell-based, HTS. Anoctamin-1 (Mus musculus), Q8BHY3. HEK293 TMEM16A/YFP iodide influx fluorescence, ionomycin. normalized B-score (activity score, 25-100; higher = stronger inhibition) at 10 µM. hit rate 1.2% among 310,000. AID 588511, 2011;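 active = ratio plate-corrected score three or more library SD toward inhibition, starting fluorescence score within five deviations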;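 also: score derived from kinetic fluorescence span divided by baseline fluorescence per well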
CRFR2-BP antag = antagonists of CRF-BP/CRF-R2 complex, primary screen, cell-based, HEK293, calcium dye fluorescence, uHTS. CRF-induced calcium fluorescence. inhibition, % at 11.8 µM. hit rate 0.59% among 350,000. AID 588475, 2011;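 active = inhibition of the ligand-induced calcium signal above about 50% at the single tested concentration, limit read from the data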
TAAR1 nonsel count = nonselective antagonists in TAAR1 counter-screen cells, counter-screen for hTAAR1 antagonist project, cell-based, fluorescence, calcium | shares compounds with TAAR1 antag | counterscreen cell line, antagonist mode | inhibition, % at 3 µM | hit rate 77% among 2,400; in the data active = inhibition above about 22%;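 also: CHO-Ga16 host cells stimulated with ATP at an EC80 level; 0% = agonist EC80 plus vehicle and 100% = vehicle without agonist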
TAAR1 ant conf = human TAAR1 antagonists, retest of hits, confirmation, cell-based, fluorescence. shares compounds with TAAR1 antag. AID 651785, 2012. hit rate 40% among 2,400. TAAR1-expressing cells, fluorescence antagonist read-out. inhibition, % at 3 µM; in the data active = inhibition above about 49%;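 also: CHO-Ga16 host cells challenged with agonist PEA near its EC80; 0% = agonist at EC80 plus vehicle and 100% = vehicle with no agonist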
Ga16 ag counter = calcium activation in Ga16-expressing cells, counter-screen for TAAR1 antagonist project, cell-based, fluorescence | shares compounds with TAAR1 antag | agonist counterscreen | activation, % at 3 µM | hit rate 18% among 2,400; in the data active = activation above about 12%;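 also: 0% = vehicle wells and 100% = saturating stimulus response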
TAAR1 ag count = TAAR1 activation by candidate antagonists – cell-based, fluorescence, counter-screen for TAAR1 antagonist project | shares compounds with TAAR1 antag | hit rate 2% among 2,400 | activation, % at 3 µM | hTAAR1 cell line, agonist mode; in the data active = activation above about 37%;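 also: CHO cells stably expressing TAAR1 with calcium dye readout; 0% = DMSO vehicle and 100% = full agonist response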
Active calls of the source: *; i = inactive; nt = no result shown. Shown are actives, neighbours in structure and some others; about 3.9% of the full set was active somewhere.

SMILES	CRFR2-BP ag	TAAR1 antag	ANO1 activ	TAAR1 ag	TMEM16A inh	CRFR2-BP antag	TAAR1 nonsel count	TAAR1 ant conf	Ga16 ag counter	TAAR1 ag count
C#CCOCCOCCOCCNc1nc(N2CCN(C(=O)[C@H](CCCN=C(N)N)n3cc(C(N)[C@@H](C)CC)nn3)CC2)nc(N2CCN(C(=O)[C@H](CCC(=O)O)n3cc([C@@H](N)CCCCN)nn3)CC2)n1 (stereo partly specified)	-1	5	i	0	nt	-2	nt	nt	nt	nt
Cc1ccc(S(=O)(=O)Cn2nnnc2C(C(C)C)N2CCC(O)CC2)cc1 (stereo unspecified)	-1	12	i	1	i	-4	nt	nt	nt	nt
Brc1ccccc1-c1nc2c3ccccc3ncn2n1	1	53*	i	9	nt	-13	13	14	10	15
c1ccc(-c2nc(SCc3nc4ccccc4[nH]3)c3oc4ccccc4c3n2)cc1	4	54*	i	2	nt	-3	18	15	1	-2
COc1ccccc1N(C)S(=O)(=O)c1ccc(C(=O)N(C)Cc2ccc(Cl)s2)cc1	2	51*	i	14	nt	-6	27*	37	8	7
CC(=O)c1cn(-c2ccc(Cl)cc2)c(=O)n(Cc2ccc(F)cc2)c1=O	3	9	i	11	i	-48	nt	nt	nt	nt
O=C(Nn1cnnc1)c1ccc(Cl)c(Cl)c1	1	-32	i	1	i	11	nt	nt	nt	nt
CC(C)(C)OC(=O)NCc1ccc(CNC(=O)c2[nH]cnc2C(=O)NCC(=O)OCc2ccccc2)cc1	-1	92*	i	24	i	4	49*	66*	12*	12
Brc1cc2c(cc1CSc1ncccn1)OCO2	-2	-13	i	2	i	12	nt	nt	nt	nt
Oc1ccccc1C1=Nc2nc3ccccc3n2C(c2ccccc2)C1 (stereo unspecified)	-1	54*	i	13	i	-7	31*	28	4	-3
C=CC[C@@H](CC(=O)NCCO)C(=O)NC[C@H](OC(=O)[C@@H](CC=C)Cc1ccc(F)cc1)c1ccccc1	0	78*	i	31	nt	-4	32*	63*	13*	15
CC(C)[C@H](NS(=O)(=O)c1ccccc1)C(=O)Nc1ccccc1N1CCOCC1	-8	-21	i	10	nt	-5	nt	nt	nt	nt
COc1cccc(/C=C2\SC(=S)N(CCCC(=O)N3CCCCC3CCO)C2=O)c1 (stereo unspecified)	3	55*	i	7	i	-6	29*	28	12*	7
CC1(O)c2ccccc2C(=O)N1Cc1ccccc1 (stereo unspecified)	-5	2	i	18	i	-2	nt	nt	nt	nt
Cc1cccc(NC(=O)c2cc(-c3ccccn3)nc3ccccc23)c1C	0	70*	i	8	i	14	34*	56*	11	8
COc1ccc(NC(=O)Cn2ccc(C(F)(F)F)n2)cc1S(=O)(=O)N1CCOCC1	2	-5	i	2	nt	-3	nt	nt	nt	nt
CC1(C(=O)Nc2cccc3ncccc23)CCN1C(=O)Cc1ccc(-c2ccccc2)cc1 (stereo unspecified)	nt	67*	nt	10	nt	nt	29*	46	9	7
